Assay outcomes (PubChem)
5-HT1A blocker: antagonists of human 5-HT1a serotonin receptor; P08908; CHO 5-HT1a Ga15 NFAT-bla reporter, antagonist mode; inhibition, % at 10 µM; 62,000 compounds, 0.68% hits; AID 612;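 active = inhibition above the mean of all tested compounds plus 3 SD, cut at about 43% in these data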;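 note: receptor stimulated by 5-CT agonist at 100 nM near EC80; beta-lactamase reporter measured by ratiometric fluorescence of a cleavable substrate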
Target sequence (P08908 whole entry, looked up): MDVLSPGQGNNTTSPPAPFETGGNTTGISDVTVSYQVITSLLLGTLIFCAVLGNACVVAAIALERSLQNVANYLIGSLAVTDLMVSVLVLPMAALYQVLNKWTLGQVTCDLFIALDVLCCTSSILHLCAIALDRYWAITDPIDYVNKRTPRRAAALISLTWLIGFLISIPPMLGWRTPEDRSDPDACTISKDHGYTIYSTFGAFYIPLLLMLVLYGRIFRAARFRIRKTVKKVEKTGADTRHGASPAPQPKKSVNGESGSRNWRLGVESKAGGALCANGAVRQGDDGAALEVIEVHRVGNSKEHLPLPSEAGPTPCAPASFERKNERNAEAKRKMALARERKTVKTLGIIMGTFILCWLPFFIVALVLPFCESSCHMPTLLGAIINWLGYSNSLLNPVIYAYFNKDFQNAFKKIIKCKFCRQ
HTR1A agonist: agonists of human 5-HT1a serotonin receptor | P08908 | CHO 5-HT1a Ga15 NFAT-bla reporter, FRET ratio; 0% basal, 100% maximal reference agonist | activation, % at 10 µM | 65,000 compounds, 0.56% hits | AID 567;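 active = activation above the screen-wide mean activation plus 3 SD, cut at about 19% in these data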
5HT1E antag: blocks the human 5-HT1E serotonin receptor | P28566 | CHO 5-HT1E Ga15 NFAT-bla reporter, FRET, antagonist | inhibition, % at 6 µM | 65,000 compounds, 0.99% hits | AID 571;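 active = inhibition above a set limit, the mean inhibition across every tested compound plus 3 SD, cut at about 29% in these data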;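 note: signal is the 460 over 535 nm emission ratio of beta-lactamase substrate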
SKBR3 24h inh: SK-BR-3 proliferation inhibitors; SK-BR-3 viability, CellTiter-Glo ATP luminescence, 24 h; hits give low values; viability, % at 10 µM; 41,000 compounds, 0.47% hits;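 active = viability at or below the median of all test compounds minus 3 SD, in both replicates if run twice, cut at about 45% in these data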
HEK293 NFkB inh: lowers PMA/ionomycin-induced NF-kB signal in HEK293 cells. HEK-293 NF-kB luciferase reporter, luminescence. inhibition, % at 3 µM. 62,000 compounds, 0.21% hits;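 active = inhibition above the mean of all tested compounds plus 3 SD, cut at about 40% in these data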
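Reagent: PMA plus ionomycin mix as NF-kB-activating stimulus. Assay system: NF-kB luciferase reporter HEK-293 cells. Technique: luminescence from luciferase substrate reagent. Incubation: 1 h compound pre-incubation, 16 h PMA/ionomycin at 37 °C. Benchmarks: DMSO only as uninhibited control, 10 µM reference inhibitor as full inhibition. Repeats: tested once.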
HTR1E agonist: agonists of human 5-HT1E serotonin receptor; P28566; CHO 5-HT1E Ga15 NFAT-bla reporter, FRET; 0% DMSO wells, 100% control agonist wells; activation, % at 6 µM; 65,000 compounds, 0.69% hits; AID 574;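 active = activation above a set limit, the screen-wide mean activation plus 3 SD, cut at about 8.5% in these data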
A number is an active result; – = inactive; · = no result given. A selection: hits, their analogues and other compounds. The true share with any hit is near 2.9%.

SMILES | 5-HT1A blocker | HTR1A agonist | 5HT1E antag | SKBR3 24h inh | HEK293 NFkB inh | HTR1E agonist
COc1cc(C(=O)N2CCN(c3cc(Cl)ccc3Cl)CC2)cc(OC)c1OC | – | – | 64 | · | 43 | –
Cc1nn(-c2ccccc2)c(C)c1C(=O)OCC(=O)Nc1ccc2c(c1)OCO2 | – | – | – | – | – | –
N=c1n(Cc2ccccc2)c2ccccc2n1CC(O)c1ccco1 (stereo not drawn) | – | – | – | – | – | –
CC(C)CNC(=O)C1CCN(c2ccc(S(=O)(=O)N3CCOCC3)cc2Cl)CC1 | – | – | – | – | – | –
COc1cccc(C(=O)OCn2nnc3ccccc3c2=O)c1OC | – | – | 33 | · | – | –
CCOC(=O)CC(=O)CSc1ccc2nnc(-c3cccc(F)c3)n2n1 | – | – | – | · | – | –
COc1ccccc1N1CCN(Cc2ccco2)CC1 | – | – | – | – | – | 9.2
COc1ccc(OC)c(C(=O)CN2C(=O)NC(C)(c3ccccc3)C2=O)c1 (stereo not drawn) | – | 161.0 | – | · | – | –
CCOC(=O)N1CCN(c2nnnn2-c2ccccc2)CC1 | – | – | – | – | – | –
COc1ccccc1N=c1oc2cc(O)ccc2cc1C(=O)NCC1CCCO1 (stereo not drawn) | – | 54 | – | – | – | 15
c1ccc(-c2nc(-n3ccnc3)nc(-n3ccnc3)n2)cc1 | – | – | – | – | – | –
N#Cc1cc2c(=O)n3ccccc3nc2n(CCN2CCOCC2)c1=O | – | – | – | – | – | 28.4
CC(=O)Nc1c2c(nn1-c1cccc(Cl)c1)CS(=O)C2 (stereo not drawn) | – | – | – | · | – | –
COc1ccc(-c2nnc3n2N=C(C)CS3)cc1OC | – | – | – | – | – | –
CNC(=O)CN(C1CCCCC1)S(=O)(=O)c1ccc(F)cc1 | – | 42 | – | – | – | –
CCOC(=O)N1CCC(NC2CCCCCCC2)CC1 | – | – | – | · | – | –
OCCN(CCO)c1ncnc2c1sc1nc(N3CCOCC3)c3c(c12)CCCC3 | · | – | 31 | – | · | –
N#CCCSc1ccccc1NC(=O)c1ccc(S(=O)(=O)N2CCCC2)cc1 | – | – | – | – | – | –
COc1ccc(C(=O)N2CCN(c3c(C)cccc3C)CC2)cc1OC | – | – | – | · | – | –
COc1ccccc1N1CCN(C(=O)CSc2ccc3c(C)cc(C)nc3n2)CC1 | – | – | – | · | – | –
CN1CC(=O)NC1=NC(=O)c1ccc(Cl)c(S(=O)(=O)N2CCCCCC2)c1 | – | – | – | · | – | –
NC(=O)C1(N2CCCCC2)CCN(Cc2ccccc2Cl)CC1 | – | – | – | – | – | –
CC(C)COC(=O)NCCOC(=O)Nc1cccc(Cl)c1 | – | – | – | – | – | –
Cc1cccc(N=c2oc3cc(O)ccc3cc2C(N)=O)c1 | – | 64 | – | – | – | 24
Cn1cnnc1SCCC(=O)Nc1ccccc1 | – | – | – | – | – | –
SMILES | 5-HT1A blocker | HTR1A agonist | 5HT1E antag | SKBR3 24h inh | HEK293 NFkB inh | HTR1E agonist
COc1ccccc1N=c1oc2cc(O)ccc2cc1C(N)=O | – | 45 | – | – | – | 19
O=C(Cc1cccs1)NCC1CCCO1 (stereo not drawn) | – | – | – | 35 | – | –
COc1ccc(-c2nnc3n2N=C(c2ccccc2)CS3)cc1OC | – | – | – | 24.0 | – | –
C=C1[C@@H](C)C2[C@H](Cc3ccccc3)NC(=O)[C@]23OC(=O)CC[C@H](O)CCC[C@H](C)C/C=C/[C@H]3[C@@H]1O (stereo partly drawn) | · | – | 34 | – | · | –
CC1(c2ccccc2)NC(=O)N(CCN2C(=O)c3ccccc3C2=O)C1=O (stereo not drawn) | – | – | – | · | – | –
O=C(NCc1cccs1)c1csc2ccccc12 | – | – | – | – | – | –
COC(=O)c1sccc1NC(=O)c1cc2c(s1)CCCC2 | – | 30.0 | – | – | – | –
CCOc1cc(-c2cc(-c3ccc(N)cc3)nc(N)c2C#N)ccc1O | – | – | 30 | – | – | –
Cc1onc(-c2ccccc2)c1C(=O)Nc1ccccc1N1CCOCC1 | – | – | – | · | – | –
COc1cccc(N2CCN(C3CC(=O)N(c4ccc(Cl)c(Cl)c4)C3=O)CC2)c1 (stereo not drawn) | – | – | – | – | – | –
